Source: ChEMBL document CHEMBL3232898, “Heterocyclic aminoparthenolide derivatives modulate G(2)-M cell cycle progression during Xenopus oocyte maturation” (Bioorg Med Chem Lett, 2014)
Activity calls are given as the source filed them. The rule behind the calls is not given here.

Key:
Oocyte [1] = assay: Modulation of G2-M cell cycle progression in Xenopus oocytes assessed as effect on phenotype upon progression to GVBD during oocyte maturation in presence of progesterone; assay type: functional, cell-based
In short: (§1)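 Isolated Xenopus oocytes (20 per well) were incubated overnight with compound added from DMSO stock (100 µM starting concentration, 1% DMSO final). Next morning GVBD was scored by the appearance of a white spot on the animal pole. Oocytes without spots then received 2 µg/ml progesterone. Time to GVBD was expressed relative to the GVBD50 of DMSO controls, where 1.0 means no change, 2.0 means no maturation and 0.0 means spontaneous GVBD.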

Oocyte [2] = assay: Modulation of G2-M cell cycle progression in Xenopus oocytes assessed as delay time to germinal vesicle breakdown at 100 uM measured after overnight incubation in presence of progesterone; assay type: functional, cell-based; in short: as §1
Oocyte [3] = assay: Modulation of G2-M cell cycle progression in Xenopus oocytes assessed as acceleration of progesterone-stimulated oocyte progression to germinal vesicle breakdown at 5 to 50 uM measured after overnight incubation relative to DMSO-treated control; assay type: functional; in short: as §1
Oocyte [4] = assay: Modulation of G2-M cell cycle progression in Xenopus oocytes assessed as inhibition of progesterone-stimulated maturation by measuring germinal vesicle breakdown at 100 uM measured after overnight incubation; assay type: functional, cell-based; in short: as §1
Oocyte [5] = assay: Modulation of G2-M cell cycle progression in Xenopus oocytes assessed as acceleration of progesterone-stimulated maturation by measuring germinal vesicle breakdown after overnight incubation; assay type: functional, cell-based; conditions: Xenopus laevis; in short: as §1
Oocyte [6] = assay: Modulation of G2-M cell cycle progression in Xenopus oocytes assessed as induction of oocyte progression to germinal vesicle breakdown by measuring appearance of white spot on animal pole after overnight incubation in absence of progesterone; assay type: functional, cell-based; in short: as §1
Xenopus [7] = assay: Activation of CDK1/Cyclin B (MPF) in Xenopus oocytes assessed as retention of inhibitory phosphorylation of CDK1 at 100 uM measured prior to GVBD completion; assay type: cell-based
In short: (§2)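 Oocytes treated with compound or DMSO were lysed in NP40 buffer with sodium vanadate and protease inhibitors, clarified, run on 10% gels and blotted to nitrocellulose. Blots were blocked in 1% BSA/TBST and probed at 1:1000 with phospho-Cdc2 Tyr15 (inhibitory) and phospho-MAP kinase Thr202/Tyr204 (activating) antibodies, then HRP secondary with ECL detection.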

Oocyte [8] = assay: Modulation of G2-M cell cycle progression in Xenopus oocytes assessed as induction of spontaneous maturation by measuring germinal vesicle breakdown at 100 uM after overnight incubation in absence of progesterone; assay type: functional, cell-based; in short: as §1
Xenopus [9] = assay: Activation of progesterone-independent MAPK in Xenopus oocytes assessed as de-phosphorylation of MPF at 100 uM measured after GVBD completion; assay type: cell-based; in short: as §2
Xenopus [10] = assay: Activation of progesterone-independent MAPK in Xenopus oocytes assessed as enzyme phosphorylation at 100 uM measured prior to GVBD completion; assay type: cell-based; in short: as §2
Xenopus [11] = assay: Activation of progesterone-independent MAPK in Xenopus oocytes assessed as enzyme phosphorylation at 100 uM measured after GVBD completion; assay type: cell-based; in short: as §2

Row | SMILES | Activity (Oocyte [1]) | other results
1 | CSc1nc(NC[C@@H]2C(=O)O[C@H]3[C@H]2CC/C(C)=C/CC[C@@]2(C)O[C@H]32)n[nH]1 | inactive | –
2 | C=C1C(=O)O[C@@H]2C3O[C@]3(C)CC/C=C(\C)CC[C@@H]12 (stereo not given in full) | inactive | –
3 | C/C1=C\CC[C@@]2(C)O[C@@H]2[C@H]2OC(=O)[C@@H](CNCCN3CCOCC3)[C@@H]2CC1 | – | Activity (Oocyte [2]): Active
4 | C/C1=C\CC[C@@]2(C)O[C@@H]2[C@H]2OC(=O)[C@@H](Cn3cnc([N+](=O)[O-])c3)[C@@H]2CC1 | inactive | –
5 | C/C1=C\CC[C@@]2(C)O[C@@H]2[C@H]2OC(=O)[C@@H](CNCCCn3ccnc3)[C@@H]2CC1 | – | fold change (FC) (Oocyte [3]): 2; inhibition (Oocyte [4]): Active; EC50 (Oocyte [5]): < 5 µM
6 | C/C1=C\CC[C@@]2(C)O[C@@H]2[C@H]2OC(=O)[C@@H](CNCC3CCNCC3)[C@@H]2CC1 | inactive | –
7 | C/C1=C\CC[C@@]2(C)O[C@@H]2[C@H]2OC(=O)[C@@H](Cn3ccnc3)[C@@H]2CC1 | inactive | –
8 | C/C1=C\CC[C@@]2(C)O[C@@H]2[C@H]2OC(=O)[C@@H](Cn3ccnc3C)[C@@H]2CC1 | inactive | –
9 | C/C1=C\CC[C@@]2(C)O[C@@H]2[C@H]2OC(=O)[C@@H](CNc3nc4ccccc4[nH]3)[C@@H]2CC1 | – | Activity (Oocyte [6]): Dose-dependent effect; Activity (Xenopus [7]): inactive; Activity (Oocyte [8]): Active; Activity (Xenopus [9]): Active; Activity (Xenopus [10]): Active; Activity (Xenopus [11]): Active
10 | C/C1=C\CC[C@@]2(C)O[C@@H]2[C@H]2OC(=O)[C@@H](Cn3cnc(C(F)(F)F)c3)[C@@H]2CC1 | inactive | –
11 | C/C1=C\CC[C@@]2(C)O[C@@H]2[C@H]2OC(=O)[C@@H](CNCc3nc4ccccc4[nH]3)[C@@H]2CC1 | inactive | –
12 | C/C1=C\CC[C@@]2(C)O[C@@H]2[C@H]2OC(=O)[C@@H](CN(C)C)[C@@H]2CC1 | inactive | –
13 | C/C1=C\CC[C@@]2(C)O[C@@H]2[C@H]2OC(=O)[C@@H](Cn3cnc(CO)c3)[C@@H]2CC1 | inactive | –
